Results on 13 molecules are retold here after ChEMBL document CHEMBL3421559, “Discovery of 5-(2',4'-difluorophenyl)-salicylanilides as new inhibitors of receptor activator of NF-κB ligand (RANKL)-induced osteoclastogenesis” (Eur J Med Chem, 2015).

For orientation: inhibition means the relative decrease from the control value, in per cent. By IC50 is commonly meant the midpoint of a concentration-inhibition curve.

Calls of active or inactive are those of the source. The rule behind the calls is not given here.

For data set [1], the system named is RAW264.7. Kind of data set: Downregulation of RANKL-induced cathepsin K gene expression in mouse RAW264.7 cells at 2.5 and 5 uM treated for 1 hr prior to incubation with RANKL for 24 hrs by RT-PCR analysis. Type of data set: functional, cell-based. The gist of the method: (§1)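 RAW264.7 cells grown a day in DMEM/10% FBS were switched to α-MEM with 100 ng/mL murine RANKL, with or without compound, for 24 h. Trizol RNA (2 µg) was reverse-transcribed with oligo(dT) and amplified with mouse-specific primers. Products were run on 1.5% agarose with EtBr, and band densities normalized to GAPDH.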

Data set [2] relates to RAW264.7. Description: Inhibition of RANKL-induced bone-resorbing activity in mouse RAW264.7 cells assessed as reduction of resorbing pits formed on dentine slices by mature osteoclasts after 4 days by pit formation assay. Type of data set: functional, cell-based. The gist of the method:
(§2)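 Cells on dentine slices were kept in α-MEM with 10% FBS, 2 mM […] and 100 ng/mL RANKL, with or without compound, and medium was renewed every 2 days. At day 4, cells were removed with 1 M ammonium hydroxide and slices stained with 0.1% toluidine blue. Resorbed area/total area was measured per optical field.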

Data set [3] has as its system RAW264.7. Description: Inhibition of RANKL-induced NF-kappaB activation in mouse RAW264.7 cells assessed as decrease in nuclear translocation of NF-kappaB at 5 uM treated for 1 hr prior to incubation with RANKL for 24 hrs by Western blot assay relative to control TBP gene expression. Type of data set: cell-based. The gist of the method: (§3)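 Cells were pretreated with compound for 1 h in α-MEM/10% FBS, then given RANKL (100 ng/mL) for 24 h. Nuclear extracts (18 µg) were separated on 12% SDS-PAGE and blotted to PVDF, blocked with 5% BSA. Blots were probed overnight-style for 12 h at 4 °C with mAbs (1:1000) to NF-κB p65, NFATc1 and TBP, then HRP anti-rabbit (1:10000), with chemiluminescent detection.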

A short description of data set [4]: Cytotoxicity against mouse RAW264.7 cells assessed as cell viability at 5 uM after 24 hrs by MTT assay. Type of data set: cell-based. The settings on record: read-out: Activity. The gist of the method: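 RAW264.7 cells at 1 × 10^4 per well in DMEM with 10% FBS were exposed to compound for 24 h. After PBS washes, they got 500 µg/mL MTT for 1 h at 37 °C. Formazan was dissolved in DMSO and read at 540 nm. Viability is relative to control, mean ± SD from at least three independent runs.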
(In general: Tetrazolium dyes change colour on reduction, which living cells bring about.)

Data set [5] has as its system RAW264.7. Kind of data set: Downregulation of RANKL-induced NFATc1 gene expression in mouse RAW264.7 cells at 2.5 and 5 uM treated for 1 hr prior to incubation with RANKL for 24 hrs by RT-PCR analysis. In kind it is functional, cell-based. The gist of the method: as §1
Data set [6] deals with RAW264.7. Description: Downregulation of RANKL-induced NFATc1 nuclear expression in mouse RAW264.7 cells at 5 uM treated for 1 hr prior to incubation with RANKL for 24 hrs by Western blot analysis relative to control TBP gene expression. Type of data set: functional. The gist of the method: as §3
Data set [7] deals with RAW264.7. Kind of data set: Inhibition of RANKL-induced bone-resorbing activity in mouse RAW264.7 cells assessed as reduction of resorbing pits formed on dentine slices by mature osteoclasts at 5 uM after 4 days by pit formation assay. Type of data set: functional. The settings on record: RAW264.7, Dentine, 96 h. The gist of the method:
as §2

The subject of data set [8] is RAW264.7. Description: Downregulation of RANKL-induced MMP-9 gene expression in mouse RAW264.7 cells at 2.5 and uM treated for 1 hr prior to incubation with RANKL for 24 hrs by RT-PCR analysis. Type of data set: functional, cell-based. The gist of the method:
as §1

Data set [9] concerns RAW264.7. Description: Inhibition of RANKL-induced osteoclastogenesis in mouse RAW264.7 cells assessed as decrease in TRAP activity after 4 days by TRAP activity assay. The note with it: RAW264.7, 96 h.
The test system of data set [10] is RAW264.7. Kind of data set: Downregulation of RANKL-induced DC-STAMP gene expression in mouse RAW264.7 cells at 2.5 and 5 uM treated for 1 hr prior to incubation with RANKL for 24 hrs by RT-PCR analysis. In kind it is functional, cell-based. The gist of the method:
as §1

In data set [11] the test system is RAW264.7. Description: Downregulation of RANKL-induced c-fos gene expression in mouse RAW264.7 cells at 2.5 and 5 uM treated for 1 hr prior to incubation with RANKL for 24 hrs by RT-PCR analysis. Type of data set: functional, cell-based. The gist of the method: as §1
The subject of data set [12] is RAW264.7. Description: Downregulation of RANKL-induced TRAP gene expression in mouse RAW264.7 cells at 2.5 and 5 uM treated for 1 hr prior to incubation with RANKL for 24 hrs by RT-PCR analysis. In kind it is functional, cell-based. The gist of the method: as §1
Data set [13] in a line: Retention time of the compound by HPLC analysis. In kind it is physicochemical. The gist of the method: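 Reversed-phase column (5 µm, 4.6 × 250 mm) at 1.0 mL/min with a 0–20% H2O in MeOH gradient.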
For data set [14], the system named is RAW264.7. Description: Inhibition of RANKL-induced NF-kappaB activation in mouse RAW264.7 cells assessed as decrease in nuclear accumulation of NF-kappaB at 5 uM treated for 1 hr prior to incubation with RANKL for 24 hrs by ELISA. In kind it is cell-based. The gist of the method: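 After 1 h compound pretreatment and 24 h RANKL (100 ng/mL), nuclear extracts were tested in a p65 DNA-binding ELISA. The plate is coated with NF-κB response element, followed by primary antibody and tagged secondary antibody, with absorbance read at 450 nm.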
A general note: ELISA stands for enzyme-linked immunosorbent assay.

Data set [15] concerns RAW264.7. Description: Inhibition of RANKL-induced osteoclastogenesis in mouse RAW264.7 cells. In kind it is functional, cell-based. The gist of the method: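 RAW264.7 cells (2 × 10^4 per well) were cultured with 100 ng/mL RANKL in α-MEM/10% FBS, with or without compound. On day 4 they were lysed in 0.1% Triton X-100/50 mM Tris-HCl pH 7.2 on ice. TRAP was assayed with 2 mg/mL 4-nitrophenyl phosphate in 0.09 M citrate for 15 min at 37 °C, stopped with NaOH and read at 405 nm. Values were normalized to BCA protein for IC50.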

For `N#Cc1cccc(NC(=O)c2cc(-c3ccc(F)cc3F)ccc2O)c1`, the inhibition entry in [1], in data set [2], in [5], in data set [8], in data set [10] and in [11] was “Dose-dependent effect” each time. Moreover, the inhibition result in data set [12] was “Dose-dependent effect”. Besides, the fold change (FC) in data set [3] is 0.82; in [6] it was 0.52. In data set [4], the viability at 24 h, 5 µM was 72.2%. For the same molecule, in data set [7], the inhibition at 5 µM is 59.3%. Moreover, the IC50 in data set [9] amounted to 2.96 µM. The Retention_time in data set [13] was 6.92 min. The inhibition entry in data set [14] was “Active”.

Regarding `C#Cc1cccc(NC(=O)c2cc(-c3ccc(F)cc3F)ccc2O)c1`, the viability at 24 h, 5 µM in data set [4] was 63%. This molecule also gave a Retention_time in data set [13] of 6.37 min.

For `O=C(Nc1ccc(F)c(F)c1)c1cc(-c2ccc(F)cc2F)ccc1O`, the viability at 24 h, 5 µM in data set [4] was 78.4%. In data set [13], this molecule displayed a Retention_time of 7.72 min.

Take `O=C(Nc1ccc(Cl)cc1F)c1ccccc1O`: the IC50 in data set [15] is 15 µM; in data set [9], above 10 µM.

Regarding `O=C(Nc1ccccc1C(F)(F)F)c1cc(-c2ccc(F)cc2F)ccc1O`, the viability at 24 h, 5 µM in [4] was determined as 99.4%. This molecule returned a Retention_time in [13] of 5.44 min.

On to `COc1cccc(NC(=O)c2cc(-c3ccc(F)cc3F)ccc2O)c1`, for which, in data set [4], the viability at 24 h, 5 µM turned out to be 105%. In [13], this molecule came in with a Retention_time of 5.89 min.

With `O=C(Nc1ccc(Cl)cc1F)c1cc(-c2ccc(F)cc2F)ccc1O`, the viability at 24 h, 5 µM in [4] amounted to 77.5%. Further, in [13], the Retention_time is recorded as 9.07 min.

In the case of `COc1ccc(NC(=O)c2cc(-c3ccc(F)cc3F)ccc2O)cc1OC`, the viability at 24 h, 5 µM in data set [4] turned out to be 98.9%. The Retention_time in data set [13] is given as 7.61 min.

In the case of `O=C(Nc1ccc(F)cc1F)c1cc(-c2ccc(F)cc2F)ccc1O`, the viability at 24 h, 5 µM in data set [4] amounted to 110%. This molecule registered a Retention_time in [13] of 6.45 min.

`O=C(Nc1cccc(C(F)(F)F)c1)c1cc(-c2ccc(F)cc2F)ccc1O`: the viability at 24 h, 5 µM in [4] stood at 96.7%. In addition, in data set [9], the IC50 was determined as 4.57 µM. Besides, the Retention_time in data set [13] was 7.27 min.

Take `O=C(Nc1cc(F)ccc1F)c1cc(-c2ccc(F)cc2F)ccc1O`: the inhibition result in [1], in data set [2], in data set [5], in data set [8], in data set [10] and in [11] was “Dose-dependent effect” in each case. Moreover, in data set [12], the inhibition entry was “Dose-dependent effect”. Besides, the fold change (FC) in data set [3] came to 0.76; in data set [6], 0.55. Also, in [4], the viability at 24 h, 5 µM was found to be 102%. Also, the inhibition at 5 µM in [7] was 80.5%. Further, the concentration for half-maximal inhibition (IC50) in data set [9] worked out at 3.67 µM. In [13], the Retention_time turned out to be 7.8 min. Besides, the inhibition result in data set [14] is “Active”.

For the molecule `N#Cc1ccc(NC(=O)c2cc(-c3ccc(F)cc3F)ccc2O)cc1`, the viability at 24 h, 5 µM in [4] stood at 96.2%. Besides, in data set [13], the Retention_time was found to be 6.84 min.

As for `O=C(Nc1ccc(C(F)(F)F)cc1)c1cc(-c2ccc(F)cc2F)ccc1O`, the viability at 24 h, 5 µM in data set [4] is 85.2%. In [13], this molecule showed a Retention_time of 7.87 min.
